Values after ≈ are worked out from the molar mass of the structure shown.
What was measured:
Cryptococcus neoformans = experiment: Antifungal activity against Cryptococcus neoformans after 24 to 72 hrs by broth microdilution method; type: functional
Method in brief: (§1)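 Broth microdilution MIC per CLSI M27-A3 (yeasts) or M38-A2 (molds). RPMI 1640 with L-glutamine, without bicarbonate, buffered to pH 7.0 with 0.165 M MOPS. Final test range for the compounds was 0.175–87.5 μM. Incubation at 35°C with visual reading at 24–72 h. MIC was the lowest concentration giving 100% inhibition versus the growth control (azoles 50% or 100%, by organism). Each isolate was run in duplicate in two independent experiments.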

[1] = test system: Cryptococcus gattii species complex; experiment: Antifungal activity against Cryptococcus gattii after 24 to 72 hrs by broth microdilution method; type: functional, Cryptococcus bacillisporus; method in brief: as §1
Candida albicans = experiment: Antifungal activity against Candida albicans after 24 to 72 hrs by broth microdilution method; type: functional
Method in brief: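 CLSI M27-A3 broth microdilution for yeasts in RPMI 1640 with L-glutamine and no bicarbonate, buffered with 0.165 M MOPS to pH 7.0. Compounds were dissolved in water and tested at 0.175–87.5 μM final, 35°C. MIC was read visually at 24–72 h as 100% inhibition versus growth control. For MFC, 30 μl from clear wells went onto SDA at 35°C for 48–72 h, reading the lowest concentration without colonies. Duplicates, two independent runs.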

Candida tropicalis = experiment: Antifungal activity against Candida tropicalis after 24 to 72 hrs by broth microdilution method; type: functional; method in brief: as §1
Nakaseomyces glabratus = experiment: Antifungal activity against Candida glabrata after 24 to 72 hrs by broth microdilution method; type: functional; method in brief: as §1
Candida parapsilosis = experiment: Antifungal activity against Candida parapsilosis after 24 to 72 hrs by broth microdilution method; type: functional; conditions: Lodderomyces parapsilosis; method in brief: as §1
Pichia kudriavzevii = experiment: Antifungal activity against Candida krusei after 24 to 72 hrs by broth microdilution method; type: functional; method in brief: as §1
Candida dubliniensis = experiment: Antifungal activity against Candida dubliniensis after 24 to 72 hrs by broth microdilution method; type: functional; method in brief: as §1
[2] = test system: Meyerozyma guilliermondii; experiment: Antifungal activity against Candida guilliermondii after 24 to 72 hrs by broth microdilution method; type: functional; method in brief: as §1
Clavispora lusitaniae = experiment: Antifungal activity against Candida lusitaniae after 24 to 72 hrs by broth microdilution method; type: functional; method in brief: as §1

Row | Compound | MIC (Cryptococcus neoformans) [µg/mL] | MIC50 (Cryptococcus neoformans) [µg/mL] | MIC90 (Cryptococcus neoformans) [µg/mL] | MIC [1] [µg/mL] | MIC50 [1] [µg/mL] | MIC90 [1] [µg/mL] | MIC (Candida albicans) [µg/mL] | MIC50 (Candida albicans) [µg/mL] | MIC90 (Candida albicans) [µg/mL] | MIC (Candida tropicalis) [µg/mL] | MIC50 (Candida tropicalis) [µg/mL] | MIC90 (Candida tropicalis) [µg/mL] | MIC (Nakaseomyces glabratus) [µg/mL] | MIC50 (Nakaseomyces glabratus) [µg/mL] | MIC90 (Nakaseomyces glabratus) [µg/mL] | MIC (Candida parapsilosis) [µg/mL] | MIC50 (Candida parapsilosis) [µg/mL] | MIC90 (Candida parapsilosis) [µg/mL] | MIC (Pichia kudriavzevii) [µg/mL] | MIC50 (Pichia kudriavzevii) [µg/mL] | also measured
1 | CC[C@@H]([C@H](C)O)n1ncn(-c2ccc(N3CCN(c4ccc(OC[C@@H]5CO[C@@](Cn6cncn6)(c6ccc(F)cc6F)C5)cc4)CC3)cc2)c1=O [POSACONAZOLE] | 0.07 (≈ 0.0999 µM) | 0.06 (≈ 0.0856 µM) | 0.125 (≈ 0.178 µM) | 0.04 (≈ 0.0571 µM) | 0.03 (≈ 0.0428 µM) | 0.06 (≈ 0.0856 µM) | 0.04 (≈ 0.0571 µM) | 0.02 (≈ 0.0285 µM) | 0.18 (≈ 0.257 µM) | 0.061 (≈ 0.087 µM) | 0.06 (≈ 0.0856 µM) | 0.25 (≈ 0.357 µM) | 1.23 (≈ 1.76 µM) | 1 (≈ 1.43 µM) | 8 (≈ 11.4 µM) | 0.049 (≈ 0.0699 µM) | 0.06 (≈ 0.0856 µM) | 0.06 (≈ 0.0856 µM) | 0.18 (≈ 0.257 µM) | 0.125 (≈ 0.178 µM) | MIC90 (Pichia kudriavzevii): 0.25 µg/mL (≈ 0.357 µM); MIC (Candida dubliniensis): 0.014 µg/mL (≈ 0.02 µM); MIC50 (Candida dubliniensis): 0.008 µg/mL (≈ 0.0114 µM); MIC90 (Candida dubliniensis): 0.03 µg/mL (≈ 0.0428 µM); MIC [2]: 0.14 µg/mL (≈ 0.2 µM); MIC50 [2]: 0.125 µg/mL (≈ 0.178 µM); MIC90 [2]: 0.25 µg/mL (≈ 0.357 µM); MIC (Clavispora lusitaniae): 0.015 µg/mL (≈ 0.0214 µM); MIC50 (Clavispora lusitaniae): 0.016 µg/mL (≈ 0.0228 µM); MIC90 (Clavispora lusitaniae): 0.03 µg/mL (≈ 0.0428 µM)
2 | CCC(C)n1ncn(-c2ccc(N3CCN(c4ccc(OCC5COC(Cn6cncn6)(c6ccc(Cl)cc6Cl)O5)cc4)CC3)cc2)c1=O (stereo not given) [ITRACONAZOLE] | 0.06 (≈ 0.085 µM) | 0.06 (≈ 0.085 µM) | 0.125 (≈ 0.177 µM) | 0.07 (≈ 0.0992 µM) | 0.06 (≈ 0.085 µM) | 0.125 (≈ 0.177 µM) | 0.07 (≈ 0.0992 µM) | 0.04 (≈ 0.0567 µM) | 0.09 (≈ 0.128 µM) | 0.11 (≈ 0.156 µM) | 0.125 (≈ 0.177 µM) | 0.25 (≈ 0.354 µM) | 1.15 (≈ 1.63 µM) | 0.5 (≈ 0.709 µM) | 16 (≈ 22.7 µM) | 0.07 (≈ 0.0992 µM) | 0.06 (≈ 0.085 µM) | 0.125 (≈ 0.177 µM) | 0.33 (≈ 0.468 µM) | 0.25 (≈ 0.354 µM) | MIC90 (Pichia kudriavzevii): 0.5 µg/mL (≈ 0.709 µM); MIC (Candida dubliniensis): 0.028 µg/mL (≈ 0.0397 µM); MIC50 (Candida dubliniensis): 0.03 µg/mL (≈ 0.0425 µM); MIC90 (Candida dubliniensis): 0.06 µg/mL (≈ 0.085 µM); MIC [2]: 0.5 µg/mL (≈ 0.709 µM); MIC50 [2]: 0.5 µg/mL (≈ 0.709 µM); MIC90 [2]: 1 µg/mL (≈ 1.42 µM); MIC (Clavispora lusitaniae): 0.09 µg/mL (≈ 0.128 µM); MIC50 (Clavispora lusitaniae): 0.06 µg/mL (≈ 0.085 µM); MIC90 (Clavispora lusitaniae): 0.25 µg/mL (≈ 0.354 µM)
3 | OC(Cn1cncn1)(Cn1cncn1)c1ccc(F)cc1F [FLUCONAZOLE] | 4.59 (≈ 15 µM) | 4 (≈ 13.1 µM) | 16 (≈ 52.2 µM) | 4 (≈ 13.1 µM) | 4 (≈ 13.1 µM) | 8 (≈ 26.1 µM) | 1.15 (≈ 3.75 µM) | 0.5 (≈ 1.63 µM) | 16 (≈ 52.2 µM) | 1.41 (≈ 4.6 µM) | 1 (≈ 3.27 µM) | 4 (≈ 13.1 µM) | 32 (≈ 104 µM) | 16 (≈ 52.2 µM) | 256 (≈ 836 µM) | 2.14 (≈ 6.99 µM) | 2 (≈ 6.53 µM) | 4 (≈ 13.1 µM) | 84.5 (≈ 276 µM) | 64 (≈ 209 µM) | MIC90 (Pichia kudriavzevii): 128 µg/mL (≈ 418 µM); MIC (Candida dubliniensis): 0.43 µg/mL (≈ 1.4 µM); MIC50 (Candida dubliniensis): 0.25 µg/mL (≈ 0.816 µM); MIC90 (Candida dubliniensis): 0.5 µg/mL (≈ 1.63 µM); MIC [2]: 7.46 µg/mL (≈ 24.4 µM); MIC50 [2]: 4 µg/mL (≈ 13.1 µM); MIC90 [2]: 16 µg/mL (≈ 52.2 µM); MIC (Clavispora lusitaniae): 2.64 µg/mL (≈ 8.62 µM); MIC50 (Clavispora lusitaniae): 2 µg/mL (≈ 6.53 µM); MIC90 (Clavispora lusitaniae): 4 µg/mL (≈ 13.1 µM)
4 | CC[C@H](C)C[C@H](C)CCCCCCCCC(=O)N[C@H]1C[C@@H](O)[C@@H](NCCN)NC(=O)[C@@H]2[C@@H](O)CCN2C(=O)[C@H]([C@H](O)CCN)NC(=O)[C@H]([C@H](O)[C@@H](O)c2ccc(O)cc2)NC(=O)[C@@H]2C[C@@H](O)CN2C(=O)[C@H]([C@@H](C)O)NC1=O [CASPOFUNGIN] | 8 (≈ 7.32 µM) | 8 (≈ 7.32 µM) | 8 (≈ 7.32 µM) | 8 (≈ 7.32 µM) | 8 (≈ 7.32 µM) | 8 (≈ 7.32 µM) | 0.12 (≈ 0.11 µM) | 0.14 (≈ 0.128 µM) | 0.27 (≈ 0.247 µM) | 0.14 (≈ 0.128 µM) | 0.125 (≈ 0.114 µM) | 0.25 (≈ 0.229 µM) | 0.19 (≈ 0.174 µM) | 0.125 (≈ 0.114 µM) | 0.25 (≈ 0.229 µM) | 0.66 (≈ 0.604 µM) | 0.5 (≈ 0.457 µM) | 1 (≈ 0.915 µM) | 0.31 (≈ 0.284 µM) | 0.25 (≈ 0.229 µM) | MIC90 (Pichia kudriavzevii): 0.5 µg/mL (≈ 0.457 µM); MIC (Candida dubliniensis): 0.07 µg/mL (≈ 0.064 µM); MIC50 (Candida dubliniensis): 0.06 µg/mL (≈ 0.0549 µM); MIC90 (Candida dubliniensis): 0.125 µg/mL (≈ 0.114 µM); MIC [2]: 1.15 µg/mL (≈ 1.05 µM); MIC50 [2]: 1 µg/mL (≈ 0.915 µM); MIC90 [2]: 2 µg/mL (≈ 1.83 µM); MIC (Clavispora lusitaniae): 0.54 µg/mL (≈ 0.494 µM); MIC50 (Clavispora lusitaniae): 0.5 µg/mL (≈ 0.457 µM); MIC90 (Clavispora lusitaniae): 1 µg/mL (≈ 0.915 µM)
5 | C[C@@H](c1ncncc1F)[C@](O)(Cn1cncn1)c1ccc(F)cc1F [VORICONAZOLE] | 0.04 (≈ 0.115 µM) | 0.03 (≈ 0.0859 µM) | 0.125 (≈ 0.358 µM) | 0.05 (≈ 0.143 µM) | 0.06 (≈ 0.172 µM) | 0.06 (≈ 0.172 µM) | 0.04 (≈ 0.115 µM) | 0.01 (≈ 0.0286 µM) | 0.17 (≈ 0.487 µM) | 0.07 (≈ 0.2 µM) | 0.125 (≈ 0.358 µM) | 0.25 (≈ 0.716 µM) | 0.41 (≈ 1.17 µM) | 0.25 (≈ 0.716 µM) | 4 (≈ 11.5 µM) | 0.043 (≈ 0.123 µM) | 0.06 (≈ 0.172 µM) | 0.06 (≈ 0.172 µM) | 0.41 (≈ 1.17 µM) | 0.25 (≈ 0.716 µM) | MIC90 (Pichia kudriavzevii): 1 µg/mL (≈ 2.86 µM); MIC (Candida dubliniensis): 0.011 µg/mL (≈ 0.0315 µM); MIC50 (Candida dubliniensis): 0.008 µg/mL (≈ 0.0229 µM); MIC90 (Candida dubliniensis): 0.016 µg/mL (≈ 0.0458 µM); MIC [2]: 0.124 µg/mL (≈ 0.355 µM); MIC50 [2]: 0.125 µg/mL (≈ 0.358 µM); MIC90 [2]: 0.25 µg/mL (≈ 0.716 µM); MIC (Clavispora lusitaniae): 0.02 µg/mL (≈ 0.0573 µM); MIC50 (Clavispora lusitaniae): 0.03 µg/mL (≈ 0.0859 µM); MIC90 (Clavispora lusitaniae): 0.16 µg/mL (≈ 0.458 µM)

From ChEMBL document CHEMBL1629527, “In vitro antifungal activities of bis(alkylpyridinium)alkane compounds against pathogenic yeasts and molds” (Antimicrob Agents Chemother, 2010)
